Source: ChEMBL document CHEMBL4699451, “Discovery of BIIB068: A Selective, Potent, Reversible Bruton's Tyrosine Kinase Inhibitor as an Orally Efficacious Agent for Autoimmune Diseases” (J Med Chem, 2020)

What was measured:
[1] = Cmax in rat at 5 mg/kg, po; format: ADME, organism-based; design: route oral, dose 5 mg/kg; details: in vivo
[2] = Clearance in dog at 1 mg/kg, iv; format: ADME, organism-based, Canis lupus familiaris; details: in vivo
[3] = Volume of distribution at steady state in cynomolgus monkey at 1 mg/kg, iv; format: ADME, organism-based, Macaca fascicularis; details: in vivo, read-out: Vdss
Outline: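 Intravenous dosing at 1 mg/kg; vehicle 70:30 PEG-400:H2O solution.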

[4] = Lipophilicity, log D of compound at pH 7.4 by shake flask method; format: physicochemical; details: buffer
[5] = Stability in rat plasma assessed as parent compound remaining after 6 hrs; format: ADME, cell-free; details: read-out: Stabilty
Outline: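 Compound incubated in plasma for 6 hours, then percentage of parent compound remaining determined.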

[6] = molecular target: T1, Tyrosine-protein kinase BTK (Mus musculus, UniProt P35991); assay: Inhibition of BTK in DBA1 mouse whole blood assessed as reduction in BTK phosphorylation; format: tissue-based
T1 sequence (P35991 whole entry): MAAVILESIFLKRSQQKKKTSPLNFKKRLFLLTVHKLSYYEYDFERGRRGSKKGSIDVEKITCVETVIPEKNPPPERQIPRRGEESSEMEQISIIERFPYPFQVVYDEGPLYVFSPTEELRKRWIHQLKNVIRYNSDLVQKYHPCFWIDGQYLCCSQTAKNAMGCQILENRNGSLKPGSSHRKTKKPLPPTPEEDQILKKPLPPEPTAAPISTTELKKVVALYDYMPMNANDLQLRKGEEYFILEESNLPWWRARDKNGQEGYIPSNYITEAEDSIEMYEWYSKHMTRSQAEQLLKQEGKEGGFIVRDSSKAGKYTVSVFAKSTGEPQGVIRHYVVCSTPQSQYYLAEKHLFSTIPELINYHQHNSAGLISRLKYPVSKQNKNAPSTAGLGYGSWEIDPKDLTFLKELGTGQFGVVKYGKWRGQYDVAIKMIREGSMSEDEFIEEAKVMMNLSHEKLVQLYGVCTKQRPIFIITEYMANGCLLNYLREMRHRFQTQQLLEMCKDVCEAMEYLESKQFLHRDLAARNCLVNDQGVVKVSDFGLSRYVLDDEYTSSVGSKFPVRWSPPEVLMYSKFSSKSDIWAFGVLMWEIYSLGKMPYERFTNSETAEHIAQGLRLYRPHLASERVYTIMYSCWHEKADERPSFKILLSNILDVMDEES

[7] = molecular target: T1, Tyrosine-protein kinase BTK; assay: In vivo inhibition of BTK in TI-2 antigen/ NP-Ficoll-induced DBA1 mouse immunized model assessed as reduction in BTK phosphorylation administered orally twice daily for 10 days measured post last dose; format: functional, organism-based
Outline: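 Female DBA/1 mice, nine per arm, were immunized with 30 µg NP-Ficoll ip on day 0 and dosed PO twice daily for 10 days (1-50 mg/kg/dose) in 0.5% carboxymethylcellulose/0.1% Tween 80. On day 10, serum NP-specific IgM was measured by ELISA on NP-BSA plates (biotin anti-IgM, streptavidin-HRP, ABTS, 405 nm) and titer interpolated against a pooled positive serum standard, reported as reduction vs vehicle. Whole-blood pBTK was taken at pre-last dose and 1 and 4 h post final dose.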

[8] = Toxicity in Sprague-Dawley rat assessed as effect on clinical pathology measured up to 13 weeks; details: in vivo, 2184 h
Outline: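 GLP toxicity studies lasting up to 13 weeks, run in Sprague-Dawley rats and cynomolgus monkeys.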

[9] = Toxicity in Sprague-Dawley rat assessed as effect on respiratory system administered as single dose; details: in vivo
Outline: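 Single-dose CNS and respiratory safety studies in rats.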

Cmax [1]: 2920 ng/mL | clearance [2]: 11 mL/min/kg | Vd [3]: 0.7 L/kg | logD [4]: 2.92 | remaining at 6 h [5]: > 95% | IC50 [6]: 170 nM | IC50 [7]: 130 nM
SMILES: Cc1cc(-c2ccnc(Nc3cnn(C)c3)n2)ccc1CNC(=O)N1CC(OC(C)C)C1
Activity [8]: Non-Toxic | Activity [9]: Non-Toxic
